An excerpt weighted towards active compounds, which were near 4.7% of everything screened.
Jurkat NFkB inh: inhibitors of induced NF-kB luciferase reporter, primary screen, TCR NF-kB activation inhibitor project, cell-based, luminescence, uHTS. Jurkat, PMA/ionomycin-induced NF-kB luciferase reporter. AID 435003, 2010. inhibition, % at 4 µM. actives 0.53% (n = 330,000); in the data active = inhibition above about 50%
697 NFkB inh: inhibitors of PMA/ionomycin-induced NF-kB reporter, 697 cells, primary screen, B-cell NF-kB inhibitor project, cell-based, luminescence, uHTS; 697 B-cell NF-kB luciferase reporter, 16 h; inhibition, % at 4 µM; actives 0.33% (n = 330,000); in the data active = inhibition above about 35%
IMP-1 inh: IMP-1 metallo-beta-lactamase inhibitors, primary screen, biochemical, epi-absorbance readout, Pseudomonas aeruginosa enzyme; purified IMP-1, nitrocefin hydrolysis, epi-absorbance fluorescence; inhibition, % at 5.6 µM; actives 0.45% (n = 290,000);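 active = inhibition above the mean plus 3 SD of all compounds in the same screening run, cut at about 4.5% in these data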;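 note: 0% = IMP-1 with DMSO and 100% = DMSO wells lacking enzyme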
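Test system: recombinant IMP-1 enzyme, purified / Medium: HEPES buffer pH 7.1 with ZnSO4 and Brij 35 / Doses: single dose, 5.6 µM / Times: 25 °C, 15 min preincubation, 25 min reaction / Detection: Epi-absorbance via hydrolysed-nitrocefin quenching of white-plate fluorescence, 480/530 nm, EDTA stop / Evaluation: percent inhibition from optical density relative to buffer-blank wells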
VIM-2 inhibitor: VIM-2 metallo-beta-lactamase inhibitors, primary screen, biochemical, epi-absorbance readout, Pseudomonas aeruginosa enzyme; purified VIM-2, nitrocefin hydrolysis, epi-absorbance fluorescence; inhibition, % at 5.6 µM; actives 0.89% (n = 290,000); AID 1527, 2009;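 active = inhibition above the mean of all tested compounds plus 3 SD, cutoff set per screening run, cut at about 7.5% in these data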;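 note: red hydrolysis product quenches plate fluorescence so inhibitors raise well fluorescence; 0% = enzyme with DMSO and 100% = DMSO without enzyme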
aSyn 5UTR inh: MLPCN primary screen, SNCA 5' untranslated region. alpha-synuclein 5'UTR reporter, inhibitor activity. inhibition, % (tested at 7.5 µM). actives 0.82% (n = 300,000); in the data active = inhibition above about 60%;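 note: H4 neuroglioblastoma cells stably carrying SNCA 5'UTR luciferase fusion; 0% = DMSO wells and 100% = positive control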
Mdm2 MdmX PPI: inhibitors of human Mdm2-MdmX association, primary screen, cell-based, luminescence, split luciferase, SaOS-2, uHTS; Protein Mdm4 (Homo sapiens) + E3 ubiquitin-protein ligase Mdm2 (Homo sapiens), …; SaOS-2 split-luciferase Mdm2/MdmX complementation; inhibition, % at 8 µM; actives 3% (n = 330,000); AID 485346, 2010;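 active = inhibition of at least 50% at 8 µM in the primary screen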
Target sequence (O15151 whole entry, looked up): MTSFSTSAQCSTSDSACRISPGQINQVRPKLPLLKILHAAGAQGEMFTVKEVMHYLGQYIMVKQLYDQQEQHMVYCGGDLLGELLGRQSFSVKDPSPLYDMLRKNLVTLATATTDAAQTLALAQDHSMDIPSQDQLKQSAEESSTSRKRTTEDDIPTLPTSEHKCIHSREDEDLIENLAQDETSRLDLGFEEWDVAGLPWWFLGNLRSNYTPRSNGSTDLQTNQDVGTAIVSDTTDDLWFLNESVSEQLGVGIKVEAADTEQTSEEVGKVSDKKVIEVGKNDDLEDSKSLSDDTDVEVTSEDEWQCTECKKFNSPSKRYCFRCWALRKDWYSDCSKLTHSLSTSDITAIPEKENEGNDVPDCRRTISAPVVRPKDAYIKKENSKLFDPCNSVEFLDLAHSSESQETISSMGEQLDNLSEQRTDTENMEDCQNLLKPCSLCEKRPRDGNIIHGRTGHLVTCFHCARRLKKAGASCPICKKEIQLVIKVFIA
Target sequence (Q00987 whole entry, looked up): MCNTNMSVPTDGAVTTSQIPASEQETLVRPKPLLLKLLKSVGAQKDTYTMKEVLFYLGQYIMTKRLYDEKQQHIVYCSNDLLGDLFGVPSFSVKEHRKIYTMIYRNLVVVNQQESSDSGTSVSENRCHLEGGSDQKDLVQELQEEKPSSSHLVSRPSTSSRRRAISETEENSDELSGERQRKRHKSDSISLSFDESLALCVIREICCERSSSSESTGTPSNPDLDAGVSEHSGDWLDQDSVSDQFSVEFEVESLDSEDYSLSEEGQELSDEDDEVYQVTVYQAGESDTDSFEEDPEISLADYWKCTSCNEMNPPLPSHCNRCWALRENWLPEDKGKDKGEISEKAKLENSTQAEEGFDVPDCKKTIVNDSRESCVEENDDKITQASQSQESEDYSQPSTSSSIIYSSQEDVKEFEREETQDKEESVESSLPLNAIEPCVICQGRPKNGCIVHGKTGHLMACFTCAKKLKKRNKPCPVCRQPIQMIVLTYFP
697 NFkB conf: PMA/ionomycin-induced NF-kB reporter inhibitors, 697 retest, confirmation, B-cell NF-kB inhibitor project, cell-based, luminescence, single concentration; inhibition, % at 4 µM; AID 449746, 2010; shares compounds with 697 NFkB inh; actives 35% (n = 2,000); 697 B-cell NF-kB luciferase, 16 h; in the data active = inhibition mostly above about 28%, no sharp cut-off; inactive = mostly below about 22%
Active calls of the source: *; i = inactive; nt = no result given.

SMILES	Jurkat NFkB inh	697 NFkB inh	IMP-1 inh	VIM-2 inhibitor	aSyn 5UTR inh	Mdm2 MdmX PPI	697 NFkB conf
N#CCc1nn2c(-c3ccccc3)ccnc2c1C#N	5	4	1	-1	-11	7	nt
CC(=O)Oc1ccc(-c2ccc(C(=O)OCC(=O)N(C)CC(=O)Nc3ccccc3Cl)cc2)cc1	11	8	-2	-2	-16	40	nt
CCOc1ccc(/C=C2\SC(=S)N(CCCC(=O)NCCCN3CCOCC3)C2=O)cc1	11	38*	2	1	84*	18	52*
O=C(CCn1c(=O)c2cccn2c2cccnc21)N1CCN(c2cccc(Cl)c2)CC1	-5	25	-4	0	13	30	nt
Cc1ccccc1SCC(=O)Nc1cc(C(F)(F)F)ccc1N1CCOCC1	4	-15	nt	nt	16	27	nt
Cn1c(=O)cc(OCCCC(=O)N2CCCCC2)c2ccccc21	-10	39*	-8	-1	22	49	42*
O=C1c2ccccc2C(=O)C1c1ccnc2ccccc12	-34	-262	0	0	89*	45	-288
CCOCCCNC(=S)N1CCC(C(=O)c2ccc3c(c2)OCCO3)CC1	-7	101*	-1	-1	12	1	19
Cc1ccc(NS(=O)(=O)c2ccc3c(c2)n(C)c(=O)n3C)c(C)c1	7	-2	-1	-2	3	-14	nt
Nc1ncc(Br)cc1S(=O)(=O)NCCC(=O)NCCc1ccc(Cl)cc1	7	16	1	-3	20	25	nt
CCn1c(=O)cc(SCC(=O)N2CCN(C3CCCCC3)CC2)c2ccccc21	14	48*	-5	1	-20	41	19
Cc1ccc(NC(=O)C2CCCN(S(=O)(=O)c3cccc4cccnc34)C2)cc1 (configuration not stated)	6	5	-2	-2	18	16	nt
CCCCCc1c(C)nc(Nc2nc(C)c3cc(OC)ccc3n2)[nH]c1=O	31	39*	-4	-2	-16	25	4
Cc1cc(C)c2c(=O)cc(C(F)(F)F)oc2n1	-3	15	-1	0	12	-16	nt
N#Cc1ccc(COC(=O)c2ccc3c(c2)OCO3)cc1	14	17	-3	-3	-5	-9	nt
CCC(=O)N1CCc2cc(Br)cc(S(=O)(=O)N3CCCCC3CC)c21 (configuration not stated)	-13	2	-4	-2	33	18	nt
Cc1ccccc1C(=O)O[C@H]1[C@H](Cc2ccccc2)NS(=O)(=O)[C@H]2CC3C=C[C@]12O3	-33	0	nt	nt	nt	3	nt
COCCCNC(=O)COc1ccc(-c2nccc(-c3ccccn3)n2)cc1	3	53*	-2	-1	7	-14	63*
Cc1cccc(N2C(=O)C(O)=C(C(=O)c3cccs3)C2c2ccc(C(C)C)cc2)n1 (configuration not stated)	-13	11	-2	0	-19	8	nt
CCc1ccc(/C=C2\SC(=S)N(CCCC(=O)Nc3ccc(C(=O)O)cc3)C2=O)cc1	-11	73*	-2	-1	109*	40	84*
Cc1ccc2[nH]c(O)c(N=NC(=O)C3CC3c3ccccc3)c2c1Br (configuration not stated)	10	21	-3	-4	7	45	nt
CCOc1ccc(/C=C2\SC(=S)N(CCC(=O)Nc3ccc(C(=O)O)cc3)C2=O)cc1	-3	81*	-4	-3	27	-2	77*
NS(=O)(=O)c1ccc(CCNc2nc(CN3CCOCC3)nc3sc4c(c23)CCC4)cc1	-7	-13	-3	3	-19	-5	nt
Cc1nc2cc(-c3ccc(Cl)cc3)nn2c(C)c1CCC(=O)NCc1ccco1	17	43*	-3	1	56	1	31*
CC(=O)c1ccc(Nc2nc(=O)c3cccnc3s2)cc1	-2	-38	1	-2	-124	5	nt
SMILES	Jurkat NFkB inh	697 NFkB inh	IMP-1 inh	VIM-2 inhibitor	aSyn 5UTR inh	Mdm2 MdmX PPI	697 NFkB conf
Cc1ccc(S(=O)(=O)N2CCOCC(=O)NCCOCCNC(=O)COCC2)cc1	nt	nt	-2	0	16	nt	nt
CCc1ccc2nc(Nc3nc(COC)cc(=O)[nH]3)nc(C)c2c1	9	42*	-2	-2	-2	12	38*
O=C(Nc1ccccc1Cl)N1CCN(c2ccc3nnc(-c4ccc(F)cc4)n3n2)CC1	18	36*	-2	5	40	26	17
FC(F)(F)c1cc(Cl)c2nnc(-c3cccnc3)n2c1	21	6	-3	-2	-11	-27	nt
CCOc1ccc2[nH]c(=O)c(CN(CCN3CCCC3)C(=S)Nc3ccccc3OC)cc2c1	20	16	-4	-7	-8	-36	nt
COc1ccc(C(=O)NC(CCSC)C(=O)NCc2nnc3ccccn23)cc1 (configuration not stated)	-3	22	nt	nt	nt	8	nt
COc1ccc(CN2CCC(N3CCC(C(=O)N4CCOCC4)CC3)CC2)c(F)c1	17	24	2	2	-7	22	nt
CCOC(=O)/C=C/C(=O)OCC(=O)Nc1ccc(C)cc1	-3	9	-3	-6	-18	9	nt
CSc1ccc(CCNC(=O)C2CCCN(c3nn4c(=O)cc(C)nc4s3)C2)cc1 (configuration not stated)	-1	10	-4	-4	12	16	nt
O=S1(=O)[C@H]2C[C@H](CO)O[C@@]2(CO)CN1Cc1ccc(-c2ccc(F)cc2)cc1	nt	3	nt	nt	nt	25	nt
CCC(=O)Nc1cc(-c2nn(C)c(=O)c3ccccc23)ccc1N1CCOCC1	6	27	3	3	12	15	nt
CCn1c(=O)cc(SCC(=O)N2CCOCC2)c2ccccc21	3	42*	-2	-2	5	39	45*
O=C(O)c1ccc(OS(=O)(=O)c2ccc(Cl)s2)c(Cl)c1	-6	8	nt	nt	nt	7	nt
Cc1ccc(C(=O)NCCCNC(=O)c2ccccc2C)cn1	16	7	-4	-2	-13	16	nt
COc1ccc(C(=O)NCc2nnc(SCC(=O)c3ccccc3)n2C)cc1OC	4	2	nt	nt	19	12	nt
O=C(Nc1cccc(Cl)c1)Nc1ccccc1C(=O)O	-115	-273	-1	0	-120	-126	-333
Cc1ccc(-c2csc3ncnc(Nc4ccc(C(=O)O)cc4)c23)cc1	10	36*	-1	0	39	19	16
Cc1ccc(-n2ncc3c(NCc4cccnc4)ncnc32)cc1C	-104	-261	4	-1	-90	-170	-266
CC1=CC(C)(C)Nc2ccc(OC(=O)c3cccnc3)cc21	-14	66*	-1	-1	15	22	62*
O=C(N/N=C\c1ccc(F)cc1)c1ccc(Cn2cc(Br)c([N+](=O)[O-])n2)o1	6	37*	0	1	-13	-4	15
Cc1ccc(CNC(=O)c2cc3c(=O)n4ccccc4nc3n(Cc3ccco3)c2=N)cc1	43	1	nt	nt	-12	44	nt

Screening data (PubChem)
